In PMC10120002 (Proceedings of the National Academy of Sciences of the …, 2023):
Ends that are not written are not given here.

Biological target: recombinant Cdk5/p25 complex (Homo sapiens, UniProt Q00535+Q15078)
Assay: IP-linked Cdk5 kinase assay, recombinant Cdk5/p25, histone H1
Type: biochemical
Conditions: recombinant Cdk5/p25, overnight incubation, vs solvent control
In short: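 Recombinant Cdk5/p25 complex incubated overnight with test peptide or solvent control, then immunoprecipitated with anti-Cdk5 antibody overnight at 4 °C. The immunocomplex was used for a kinase reaction with histone H1 as substrate and ³²P label, resolved on 12% SDS-PAGE, dried, and exposed to film for several hours. ³²P-histone H1 band intensity was quantified, with Coomassie staining as loading check. Six replicates from two independent experiments.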

Sequence of recombinant Cdk5/p25 complex (Q00535 whole entry): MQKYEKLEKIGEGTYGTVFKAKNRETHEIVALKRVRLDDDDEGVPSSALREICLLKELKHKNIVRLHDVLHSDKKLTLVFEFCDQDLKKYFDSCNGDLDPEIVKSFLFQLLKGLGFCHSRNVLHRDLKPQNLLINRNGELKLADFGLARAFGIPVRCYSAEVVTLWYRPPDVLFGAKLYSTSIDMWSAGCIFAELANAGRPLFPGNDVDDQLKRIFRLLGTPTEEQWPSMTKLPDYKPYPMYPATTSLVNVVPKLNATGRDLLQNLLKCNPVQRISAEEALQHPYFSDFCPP
Sequence of recombinant Cdk5/p25 complex (Q15078 99-307 limits assumed): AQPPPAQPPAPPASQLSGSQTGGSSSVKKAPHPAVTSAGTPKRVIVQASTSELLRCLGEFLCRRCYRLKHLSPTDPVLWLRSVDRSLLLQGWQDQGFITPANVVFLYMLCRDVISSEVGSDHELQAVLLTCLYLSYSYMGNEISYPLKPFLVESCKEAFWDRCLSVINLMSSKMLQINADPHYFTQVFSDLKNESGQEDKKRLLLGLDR

ARAFGIPVRCYS [Cdk5i]
reduction of histone H1 phosphorylation by Cdk5/p25: ~ 22%
